Results published in the EternaBench riboswitch data.

Tested on: MS2 coat protein
Assay: apparent Kd, MS2 coat protein; higher = weaker binding; RNA-MaP array; FMN 200 µM where present
Method in brief: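 Green signal was scaled to red-channel RNA signal and control-cluster median Fmax, and the apparent Kd was taken as the median of filtered per-cluster binding-curve fits. The binding series used SNAP-549-labelled MS2 coat protein from 0.7 or 1.5 nM, doubling to 3 µM, on designs transcribed by stalled E. coli RNA polymerase on Illumina sequencing-chip clusters. Each series ran without and then with constant ligand in 100 mM Tris-HCl pH 7.5, 80 mM KCl, 4 mM MgCl2, BSA, DTT, yeast tRNA and Tween-20.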

[1] = designed as: OFF switch for flavin mononucleotide, no ligand
[2] = ligand present: flavin mononucleotide, designed as: OFF switch for flavin mononucleotide
[3] = designed as: ON switch for flavin mononucleotide, no ligand
[4] = ligand present: flavin mononucleotide, designed as: ON switch for flavin mononucleotide

Row | Sequence | apparent Kd [1] [nM] | apparent Kd [2] [nM] | apparent Kd [3] [nM] | apparent Kd [4] [nM]
1 | CGCGCGCGUGUUAGGAUAUAUGUGUGUGGUUAUUUAUAGAAGGGACAUGAGGAUCACCCAUGUGUGUGGGCGCG | 520 | 489 | – | –
2 | AACAUGGUACAGAAGGGCAAUUUAUUUAUUUAUUAUUUAGAACAGCAUUGCAGGAUAUGUUUAACAUGAGGAUCACCCAUGUAC | – | – | 84.4 | 15.8
3 | UUGGGACUAUCAGGAUAUGGUGUAGCCUAGUAAAGGACAUGAGGAUCACCCAUGUACCAUUGGUACCAGAAGGGAUGAUCCUAC | – | – | 173 | 46
4 | CGGCAUCAUGUAGGAUAUGCGUGGCGAAGCUAUGCAGAAGGACAUGAGGAUCACCCAUGUCUUAGCUAGCGUACUAGCUUGCCG | 6.24 | 16.6 | – | –
5 | ACAUGAUAUGUAGGAUAUCACAUUAAUUGUUUAAUAAUUGAAUUUAGGAUUUGAGAAGGACAUUUACAUGAGGAUCACCCAUGU | 16.9 | 12.7 | – | –
6 | UUGUUAGGGAGAGGAUAUUGACAUGAGGAUCACCCAUGUACUUGGGAGUGUUUACUGAAUUCUUACGAGAAGGCUUACAAAUUU | 165 | 105 | – | –
7 | UGCAUGUAAGGAUAUGCACUGCGCGAGCCUGGCUCGCAAAGGCAGAAGGUACAUGAGGAUCACCCAUGUGAGAA | 91.5 | 99.7 | – | –
8 | ACGGUGGUCACAGGAUAUCCGGCCCGCGUGGCCGGAGAAGGGUGACUCAGAACCACAUGAGGAUCACCCAUGUGCCUUGCCGUA | – | – | 102 | 35.5
9 | UUGGACGUCAUAGGAUAUGUAGGAUAUUCCUACAUGAGGAUCACCCAUGUUGACAUGGAAGAAGGACAGAAGGACGAUGUCCAU | – | – | 665 | 10.7
10 | UAAAAGUGAGGAUAUCCAAUAUAUGACAUGAGGAUCACCCAUGUUUCCACUCGUACCUCCGGAGAAGGCACAAAGU | 29.5 | 28.5 | – | –
11 | UUGUUAUAUGUAGGAUAUGCGUGUUAUUAUUAUGCAGAAGGACAUGAGGAUCACCCAUGUGUAUUAUUAUUAUAUAUUAUAUAU | 20.3 | 18.1 | – | –
12 | AAAACAUGAGGAUCACCCAUGUUAAGAUCGGUCAAUAGAAGUGAGGAUAUACGAAGUUAAGGCUGGUAGAAGGCACUGGGUACA | – | – | 43.5 | 37.1
13 | GAGUGGAGGAAAGGAUAUACAAUGAUAAUCACAGUAGAAGGUUCUAACAUGAGGAUCACCCAUGUAGGACUAUACCAGAGAGGG | – | – | 13.1 | 12.5
14 | GUUUUUCCUCAUGUACAUGAGGAACAUGAGGAUCACCCAUGUAGAAGGAAUUUUUUUAAGUUUAGUUAGGAUAUACAUAUAUUU | 72.9 | 64.5 | – | –
15 | AUUAUACAUGAGGAUCACCCAUGUAAUUAAUUAAUUAAGAUCAAGGAUAUCAGCUCGAUUAGAGCUGAGAAGGUGAUCACAUGU | – | – | 402 | 292
16 | CCGGAAAUACAGGAUAUAGGAGUAAAUAUACUCCUAGAAGGGUAUACAUGAGGAUCACCCAUGUGUCCUACCGG | 26.6 | 27.3 | – | –
17 | GAACCUAAGUUAGGAUAUGUCUAAGAAAGCUGACAUGAGGAUCACCCAUGUGAAUGCAAAGAAUGGCAGAAGGGAUAUGGGUGG | – | – | 73 | 76.8
18 | GGACAUUUACAGAAGGGCAAAUUUUAUAGUGAAUAUUUAGUUCUGAUUUGCAGGAUAUGUUGAACAUGAGGAUCACCCAUGUCC | – | – | 18.3 | 10.9
19 | AGUGCUAGAGGAUAUGCAGUGGCGUUCUGUAUUCACAGCUCACAUGAGGAUCACCCAUGUAGAAGGCUAGCUAC | 23.6 | 106 | – | –
20 | CUCUAGCUCACAGGAUAUGGGUGUCGACGAUGCCCAGAAGGGUGAUUUGGCACAUGAGGAUCACCCAUGUGGGCGCUUGAAUAU | – | – | 44.5 | 94.3
21 | GGUGCAUAUGAGAAGGCGAUCAUGAAACAUGAUCGAGGAUAUCAUGUAAACAUGAGGAUCACCCAUGUAUGGGAAAAGUGCACC | – | – | 64.8 | 8.54

Row | Sequence | apparent Kd [1] [nM] | apparent Kd [2] [nM] | apparent Kd [3] [nM] | apparent Kd [4] [nM]
22 | CCCUACGUUUCGUAGCAGUGUCAUCGAGAAGGCCCUGACAUGAGGAUCACCCAUGUUGUUACAUGGGAGGAUAUCGAUGAUGGG | – | – | 23 | 6.1
23 | UUACCCUCAGUAAGGAUAUCUUUAUCUGCUGAUAUAGAGAAGGUACAUGAGGAUCACCCAUGUGCGAUUGGGCU | 116 | 282 | – | –
24 | AAAACGUGAGGAUAUGCACCAACCAAGGUUUUUCGGGUACGACAUGAGGAUCACCCAUGUAGAAGGCACGAAAA | 16.2 | 12.9 | – | –
25 | GACUUGCUGUCAGGAUAUAACCGUCCUACACGGUUAGAAGGGACAUGAGGAUCACCCAUGUGCCAGAGCGCACGAAUUUUUUAC | 10.8 | 50.9 | – | –
26 | UGUAUUAACGGAGGAUAUCGAUAUCAAACAUGAGGAUCACCCAUGUUGAGGAUCACCCAUGUCCAUGAGAAGGCCGGCGUACUU | – | – | 36.2 | 29.4
27 | AGAUAGUGGUGAGGAUAUCAGAAUAGAAAGAAAUGAGAAGGCACACAUGAGGAUCACCCAUGUGAGUUCUUGAGAUUACAUGGU | 18.4 | 34.2 | – | –
28 | UUGGAGUACGUAGGAUAUGUAGGAUAUUCCUACAUGAGGAUCACCCAUGUUGACAUGGAGGAAGGACAGAAGGACGUGCUCCAU | – | – | 435 | 241
29 | AGGCCGCUACGCCGGCUUCACGCACAGGAUAUGCAGUUACAUGAGGAUCACCCAUGUGGCCAUGUGCAGAAGGGUGGUUCGCGA | – | – | 39.5 | 18.6
30 | UGGCGUAUCGAAGGAUAUCUGGGCUUACUCGGAGGAUCGACAUGAGGAUCACCCAUGUAUGACCAAGAGAAGGUCGAGGACGUA | 141 | 253 | – | –
31 | CUAAAUCAUGUAGGAUAUGCAUGGCGAAGCUACGCAGAAGGACAUGAGGAUCACCCAUGUCAGUACGUCUGCGUACAGACGUUG | 14.3 | 19.1 | – | –
32 | UUUUUAUUUGCAGGAUAUUGUUUUUUAUUACUUCAAGAAGGGCAUUACAUGAGGAUCACCCAUGUCAUCCUAUGGUUAACUAGU | 9.64 | 11.6 | – | –
33 | AACAGUACAGGAUAUACAUGAGGAUCACCCAUGUGAAGAUUAAGUGGUGUACCACUAAGUAGAAGGGUACUGGA | 28.8 | 126 | – | –
34 | UGUCGGAACAGAGGAUAUUACAUGAGGAUCACCCAUGUAUGAACCAAUAGCUGGAAACAGCAAUGUAAGAAGGCUGCUCCGACA | 11.9 | 147 | – | –
35 | UCCGAAUCGUAGAAGGGUGACAUGAGGAUCACCCAUGUGCAGCAGCCGUGAACGGCCAUGCUGCCACAGGAUAUACGAUGGAGU | – | – | 41.1 | 56.2
36 | AAUUUGCACGCAGGAUAUCGAUAUAAAAGCUGACGAGAAGGGCGGUACAUGAGGAUCACCCAUGUGAACGCCGGGUGGUCUCGU | 6.55 | 9.34 | – | –
37 | GCCCGGCCCGGGCCCACGGCAUCACAGGAUAUGCCGAUCACAUGAGGAUCACCCAUGUCAACUCCGCAGAAGGGUGAUAUCGUG | – | – | 322 | 33.2
38 | UUUGCAUGACGAGGAUAUCAUUUAUUUCUUGAUUGAGAAGGCGUUCUUUUUACUACCUAACAUGAGGAUCACCCAUGUGACAGU | – | – | 16.1 | 12.7
39 | CCAUGACCGGAGAAGGCAGUUUGUGGGCCUGUUCCUGUCGGAUACAUGAGGAUCACCCAUGUACCUGAGGAUAUCUGGUCGCAG | 5.06 | 6.13 | – | –
40 | CGGCGCUGUUGAGAGGAUAUGCGGUGAUGGACAUGAGGAUCACCCAUGUUAGCGAUAGCAUUACGGUAGAAGGCUCUACAGCUGU | – | – | 28.1 | 16.7
41 | UUCGAACAAGUCAGGAUAUGGUUAUUGGUGUGUGACUAGAAGGGACAUGAGGAUCACCCAUGUGCACCUACCAU | 16 | 16.7 | – | –
